Experiment [1] has as its target Glutamate NMDA receptor. As to the kind of experiment: Displacement of [3H]-ifenprodil from rat cortical membranes NMDA receptor by beta counting analysis in absence of spermine. (In general: In a radioligand displacement assay an active substance lowers the binding of a labelled ligand.)
In experiment [2] the target is Glutamate NMDA receptor. As to the kind of experiment: Displacement of [3H]-MK-801 from rat cortical membranes NMDA receptor by beta counting analysis in presence of 30 uM spermine. In a few lines: (§1)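 Membranes from rat frontoparietal cortex and hippocampus, prepared in 50 mM Tris acetate pH 7.0. 5 nM [3H]MK-801 was incubated with membranes (~1 mg wet tissue) for 3 h at 23 °C in 10 mM Tris acetate pH 7.0 with 10 µM glutamate and glycine, in triplicate, with or without 30 µM spermine. Compounds were tested at 3–4 concentrations. Nonspecific binding was set with 100 µM (S)-ketamine. Bound ligand was filtered and scintillation-counted. Spermine sensitivity = IC50 (with spermine)/IC50 (without).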

Experiment [3] addresses Glutamate NMDA receptor (Rattus norvegicus) (UniProt P35439+Q00959+Q00960+Q00961+Q62645+Q8VHN2+Q9R1M7). As to the kind of experiment: Ratio of IC50 for displacement of [3H]-MK-801 from rat cortical membranes NMDA receptor in presence of 30 uM spermine to IC50 for displacement of [3H]-MK-801 from rat cortical membranes NMDA receptor in absence of 30 spermine. The procedure, abridged: as §1

Experiment [4] deals with Glutamate NMDA receptor. As to the kind of experiment: Displacement of [3H]-MK-801 from rat cortical membranes NMDA receptor by beta counting analysis in absence of spermine. The procedure, abridged: as §1

A value given as a limit tells only on which side of the number the result lay.

With `N=C(N)c1ccc(OC(=O)c2ccc(C(=O)Oc3ccc(C(=N)N)cc3)cc2)cc1` [BIS(4-CARBAMIMIDOYLPHENYL)TEREPHTHALATE], the values for the IC50 on Glutamate NMDA receptor [1], on Glutamate NMDA receptor [2] and at Glutamate NMDA receptor [4] were 27 µM, 46.6 µM and 10.8 µM, respectively. Also, the Ratio IC50 in experiment [3] is 3.98.
In the same order, the values of `CN(CCNc1ccc(C(=N)N)cc1)c1ccc(C(=N)N)cc1` are 7.14 µM, 85.3 µM, 3.18 µM and 30.2.
In the same order, the values of `CN(CCCN(C)c1ccc(C(=N)N)cc1)c1ccc(C(=N)N)cc1` are 31.2 µM, 24.7 µM, 1.84 µM and 14.7.
For the compound `CCN(CCN(CC)c1ccc(C(=N)N)cc1)c1ccc(C(=N)N)cc1`, the IC50 was 9.16 µM on Glutamate NMDA receptor [1], 13.8 µM on Glutamate NMDA receptor [2] and 1.14 µM on Glutamate NMDA receptor [4]. Moreover, the Ratio IC50 in experiment [3] was determined as 11.8.
In the same order, the values of `CC(C)NC(=N)c1ccc(NC(=O)c2cccc(C(=O)Nc3ccc(C(=N)NC(C)C)cc3)n2)cc1` are 49.4 µM, 74.9 µM, 6.94 µM and 10.8.
The corresponding values for `N=C(N)c1ccc(NC(=O)CCCC(=O)Nc2ccc(C(=N)N)cc2)cc1` are 54.5 µM, 675 µM, 230 µM and 2.81.
The corresponding values for `N=C(N)c1ccc(NCCNc2ccc(C(=N)N)cc2)cc1` are 0.76 µM, 50.7 µM, 2.01 µM and 30.2.
On to `CCN(CCNc1ccc(C(=N)N)cc1)c1ccc(C(=N)N)cc1`, for which the half-inhibitory concentration (IC50) on Glutamate NMDA receptor [1] was 13 µM; at Glutamate NMDA receptor [2] it was 48.1 µM; at Glutamate NMDA receptor [4], 2.61 µM. Moreover, the Ratio IC50 in experiment [3] was 19.3.
In the same order, the values of `N=C(N)c1ccc(OCc2cccc(COc3ccc(C(=N)N)cc3)c2)cc1` are 3.97 µM, 6.7 µM, 0.79 µM and 9.04.
The corresponding values for `NCCCCCCCCc1ccc(CCCCN)s1` are 49.3 µM, 6.1 µM, 0.52 µM and 15.1.
`N=C(N)c1ccc(OCc2ccc(COc3ccc(C(=N)N)cc3)cc2)cc1`: the values for the IC50 at Glutamate NMDA receptor [1], on Glutamate NMDA receptor [2] and on Glutamate NMDA receptor [4] were 10.8 µM, 25.7 µM and 5.24 µM, respectively. Also, the Ratio IC50 in experiment [3] is 5.25.
For the compound `Cc1ccc(S(=O)(=O)N(CCOc2ccc(C(=N)N)cc2)CCOc2ccc(C(=N)N)cc2)cc1`, the half-maximal inhibitory concentration (IC50) at Glutamate NMDA receptor [1] was 0.41 µM; at Glutamate NMDA receptor [2] it was 1.32 µM; on Glutamate NMDA receptor [4] it was 0.24 µM. For the same compound, the Ratio IC50 in experiment [3] stood at 6.28.
For `N=C(N)c1ccc(OCc2ccccc2COc2ccc(C(=N)N)cc2)cc1`, the results for the concentration for half-maximal inhibition (IC50) at Glutamate NMDA receptor [1], on Glutamate NMDA receptor [2] and on Glutamate NMDA receptor [4] were 1.42 µM, 5.54 µM and 1.46 µM, respectively. For the same compound, the Ratio IC50 in experiment [3] was 4.
As for `N=C(N)c1ccc(NC(=O)c2cccc(C(=O)Nc3ccc(C(=N)N)cc3)n2)cc1`, the IC50 at Glutamate NMDA receptor [1] is over 100 µM; on Glutamate NMDA receptor [2] it was 70.9 µM; on Glutamate NMDA receptor [4] it was 58.2 µM. The Ratio IC50 in experiment [3] is 1.22.
The corresponding values for `CN(CCN(C)c1ccc(C(=N)N)cc1)c1ccc(C(=N)N)cc1` are 16.9 µM, 54.5 µM, 2.71 µM and 20.9.
For the compound `N=C(N)c1ccc(N2CCCN(c3ccc(C(=N)N)cc3)CC2)cc1`, the half-maximal inhibitory concentration (IC50) at Glutamate NMDA receptor [1] was determined as 19.1 µM; at Glutamate NMDA receptor [2], 5.47 µM; at Glutamate NMDA receptor [4], 0.25 µM. Besides, the Ratio IC50 in experiment [3] came to 20.4.
Take `N=C(N)c1ccc(COc2ccccc2OCc2ccc(C(=N)N)cc2)cc1`: the IC50 on Glutamate NMDA receptor [1] was determined as 7.29 µM; at Glutamate NMDA receptor [2], 18.4 µM; at Glutamate NMDA receptor [4], 2.19 µM. Besides, in experiment [3], the Ratio IC50 amounted to 10.1.

As a reminder, the IC50 is the concentration that inhibits the measured activity by half.
